Measured values pooled from the literature.
Values after ≈ are worked out from the molar mass of the structure shown.

SMILES | tested on | observed | method | strain | time | endpoint | value
O=c1ccc2nc3ccc(OCc4ccc([N+](=O)[O-])o4)cc3oc-2c1 | Enterococcus faecium | microbial growth | – | – | 24 h | MIC | > 32 µg/mL
N.N.[Cl][Pt][Cl] | CCD 19Lu | cell growth or viability | MTT | – | 72 h | IC50 | 56.1 µM
CC(=O)N1CCN(c2ccc(OCC3COC(Cn4ccnc4)(c4ccc(Cl)cc4Cl)O3)cc2)CC1 (centres unmarked) | Candida albicans | microbial killing | broth dilution | 58288 | 48 h | MFC | > 64 µM
OC(Cn1cncn1)(Cn1cncn1)c1ccc(F)cc1F | Candida albicans | microbial growth | broth dilution | ATCC60193 | – | MIC | 2 µg/mL (≈ 6.53 µM)
Cc1cnc(NC(=O)/C=C/c2cccs2)nc1 | Candida albicans | microbial growth | – | – | 48 h | MIC80 | 25 µM (≈ 6.13 µg/mL)
O=c1ccc2nc3ccc(O)cc3oc-2c1 | Enterococcus faecium | microbial growth | – | – | 24 h | MIC | > 32 µg/mL
OC(Cn1cncn1)(Cn1cncn1)c1ccc(F)cc1F | Candida albicans | microbial killing | broth dilution | SP3903 | 48 h | MFC | > 64 µM
O=C(CCc1ccccc1)Nc1ncccn1 | Candida albicans | microbial growth | – | – | 48 h | MIC80 | > 100 µM
